Test results taken from ChEMBL document CHEMBL2046351, “Discovery of cyclic sulfone hydroxyethylamines as potent and selective β-site APP-cleaving enzyme 1 (BACE1) inhibitors: structure-based design and in vivo reduction of amyloid β-peptides” (J Med Chem, 2012).

Columns and labels:
Assay type in all cases: ADME, organism-based
[1] = Drug uptake in C57BL/6 mouse blood at 2 umol/kg, iv dosed in N-methyl pyrrolidone/blank plasma (10:90 v/v) measured 1 hr post dosing by LC/MS/MS analysis; conditions: read-out: Drug uptake
Method in brief: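 Male C57BL/6 mice, saphenous vein injection under light anesthesia, 5 mL/kg. Blood at 5, 30 min and 1, 2, 4, 6, 8 h; brain at 5 min, 1, 4, 8 h; n = 3/time. LC-MS/MS after acetonitrile precipitation (brain water-homogenized). Noncompartmental analysis, 1/Y weighting, terminal slope from ≥3 points.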

Brain = assay: Drug uptake in C57BL/6 mouse brain at 6 umol/kg, po dosed in carboxymethyl cellulose 0.5% w/v in water/Tween 80 (99.5/0.5, v/v) measured 1 hr post dosing by LC/MS/MS analysis; conditions: in vivo
Method in brief: (§1)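 Male C57BL/6 mice dosed by oral gavage, 10 mL/kg. Blood sampled 0.25, 0.5, 1, 2, 4, 6 h; brain at 1 and/or 4 h; n = 3 per time. Blood acetonitrile-precipitated, brain water-homogenized then precipitated; LC-MS/MS with weighted linear calibration.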

[2] = Drug uptake in C57BL/6 mouse blood at 6 umol/kg, po dosed in carboxymethyl cellulose 0.5% w/v in water/Tween 80 (99.5/0.5, v/v) measured 1 hr post dosing by LC/MS/MS analysis; conditions: read-out: Drug uptake; method in brief: as §1
[3] = Ratio of drug uptake in brain to blood in C57BL/6 mouse at 6 umol/kg, po dosed in HS15/propylenglycol/citrate buffer, pH 4.75, 50 mM (10/5/85, v/v/v) measured 4 hrs post dosing by LC/MS/MS analysis
Method in brief: (§2)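 Male C57BL/6 mice received the dose by oral gavage at 10 mL/kg. Blood and brain were collected at 1 and/or 4 h postdose. Brain was homogenised in water, and both matrices were extracted by acetonitrile precipitation and quantified by LC-MS/MS. The ratio is mean brain (nmol/g) over mean blood (nmol/mL) concentration, n = 3.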

[4] = Ratio of drug uptake in brain to blood in C57BL/6 mouse at 60 umol/kg, po dosed in HS15/propylenglycol/citrate buffer, pH 4.75, 50 mM (10/5/85, v/v/v) measured 4 hrs post dosing by LC/MS/MS analysis; method in brief: as §2
[5] = Drug uptake in C57BL/6 mouse blood at 6 umol/kg, po dosed in HS15/propylenglycol/citrate buffer, pH 4.75, 50 mM (10/5/85, v/v/v) measured 4 hrs post dosing by LC/MS/MS analysis; conditions: read-out: Drug uptake; method in brief: as §1
[6] = Oral bioavailability in C57BL/6 mouse at 6 umol/kg dosed in HS15/propylenglycol/citrate buffer, pH 4.75, 50 mM (10/5/85, v/v/v) by LC/MS/MS analysis; conditions: in vivo
Method in brief: (§3)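 Oral gavage (10 mL/kg) to male C57BL/6 mice with iv reference segment (2 μmol/kg, NMP/blank plasma 10:90). Noncompartmental analysis of LC-MS/MS blood profiles, 1/Y weighting; %F = dose-normalized oral AUC / dose-normalized iv AUC × 100, assuming linear pharmacokinetics between doses.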

[7] = Oral bioavailability in C57BL/6 mouse at 60 umol/kg dosed in HS15/propylenglycol/citrate buffer, pH 4.75, 50 mM (10/5/85, v/v/v) by LC/MS/MS analysis; conditions: in vivo; method in brief: as §3

Row | concentration at 1 h [1] [µM] | Drug uptake (Brain) [nmol/g] | concentration at 1 h [2] [µM] | Kp at 4 h [3] | Kp at 4 h [4] | concentration at 4 h [5] [µM] | bioavailability [6] [%] | bioavailability [7] [%] | Compound
1 | 0.06 | 0.08 | 0.03 |  |  |  |  |  | CC(C)(C)c1cccc(CN[C@H]2CS(=O)(=O)C[C@@H](Cc3cc(F)c(N)c(OCC(F)(F)F)c3)[C@@H]2O)c1
2 |  |  |  | 0.3 | 0.8 | 0.03 | 32 | 33 | CC(C)(C)c1cccc(CN[C@H]2CS(=O)(=O)C[C@@H](Cc3cc(F)c(N)c(OC(C(F)(F)F)C(F)(F)F)c3)[C@@H]2O)c1
